Test results: ChEMBL document CHEMBL4229530, “5-Adamantan thiadiazole-based thiazolidinones as antimicrobial agents. Design, synthesis, molecular docking and evaluation” (2018)
Converted amounts (≈) assume the structure as drawn.

What was measured:
[1] = tested on: Listeria monocytogenes; test: Antibacterial activity against Listeria monocytogenes NCTC 7973 after 24 hrs by INT dye based microdilution assay; format: functional; conditions: NCTC 7973, 24 h
Procedure, shortened: (§1)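 Broth microdilution in tryptic soy broth: overnight bacterial culture adjusted to 1×10^5 CFU/mL, 1.0×10^4 CFU per well; compounds dissolved in 5% DMSO, tested at 0.001-1.0 mg/ml; 24 h at 37°C. Streptomycin and ampicillin as positive controls, 5% DMSO as negative control; duplicate, repeated three times.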

[2] = tested on: Aspergillus fumigatus; test: Antifungal activity against Aspergillus fumigatus isolate 1022 after 72 hrs by serial dilution assay; format: functional; conditions: isolate 1022, 72 h
Procedure, shortened: (§2)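 Modified microdilution: fungal spores washed off malt agar with sterile 0.85% saline plus 0.1% Tween 80, adjusted to about 1.0×10^5 per 100 µL well. Compounds in 5% DMSO (0.001-1.0 mg/ml) in malt broth; 72 h at 28°C on rotary shaker (160 rpm). MIC is lowest concentration without visible growth under binocular microscope. Bifonazole and ketoconazole controls (1-3500 µg/mL); three independent experiments in duplicate.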

[3] = tested on: Escherichia coli; test: Antibacterial activity against Escherichia coli ATCC 35210 after 24 hrs by INT dye based microdilution assay; format: functional; conditions: ATCC 35210, 24 h; procedure, shortened: as §1
[4] = tested on: Enterobacter cloacae; test: Antibacterial activity against Enterobacter cloacae after 24 hrs by INT dye based microdilution assay; format: functional; procedure, shortened: as §1
[5] = tested on: Micrococcus flavus; test: Antibacterial activity against Micrococcus flavus ATCC 10240 after 24 hrs by INT dye based microdilution assay; format: functional; conditions: ATCC 10240, 24 h; procedure, shortened: as §1
[6] = tested on: Aspergillus versicolor; test: Antifungal activity against Aspergillus versicolor ATCC 11730 after 72 hrs by serial dilution assay; format: functional; conditions: ATCC 11730, 72 h; procedure, shortened: as §2
[7] = tested on: Bacillus cereus; test: Antibacterial activity against Bacillus cereus after 24 hrs by INT dye based microdilution assay; format: functional; procedure, shortened: as §1
[8] = tested on: Trichoderma viride; test: Antifungal activity against Trichoderma viride IAM 5061 after 72 hrs by serial dilution assay; format: functional; conditions: IAM 5061, 72 h; procedure, shortened: as §2
[9] = tested on: Penicillium ochrochloron; test: Antifungal activity against Penicillium ochrochloron ATCC 9112 after 72 hrs by serial dilution assay; format: functional; conditions: ATCC 9112, 72 h; procedure, shortened: as §2
[10] = tested on: Talaromyces funiculosus; test: Antifungal activity against Penicillium funiculosum ATCC 36839 after 72 hrs by serial dilution assay; format: functional; conditions: ATCC 36839, 72 h; procedure, shortened: as §2
[11] = tested on: Aspergillus ochraceus; test: Antifungal activity against Aspergillus ochraceus ATCC 12066 after 72 hrs by serial dilution assay; format: functional; conditions: ATCC 12066, 72 h; procedure, shortened: as §2
[12] = tested on: Pseudomonas aeruginosa; test: Antibacterial activity against Pseudomonas aeruginosa ATCC 27853 after 24 hrs by INT dye based microdilution assay; format: functional; conditions: ATCC 27853, 24 h; procedure, shortened: as §1
[13] = tested on: Salmonella typhimurium; test: Antibacterial activity against Salmonella typhimurium ATCC 13311 after 24 hrs by INT dye based microdilution assay; format: functional, Salmonella enterica subsp. enterica serovar Typhimurium; conditions: Salmonella enterica, ATCC 13311, 24 h; procedure, shortened: as §1
[14] = tested on: Candida albicans; test: Antifungal activity against Candida albicans after 72 hrs by serial dilution assay; format: functional; procedure, shortened: as §2
[15] = tested on: Staphylococcus aureus; test: Antibacterial activity against Staphylococcus aureus ATCC 6538 after 24 hrs by INT dye based microdilution assay; format: functional; conditions: ATCC 6538, 24 h; procedure, shortened: as §1
[16] = tested on: Aspergillus niger; test: Antifungal activity against Aspergillus niger ATCC 6275 after 72 hrs by serial dilution assay; format: functional; conditions: ATCC 6275, 72 h; procedure, shortened: as §2
[17] = tested on: Penicillium verrucosum; test: Antifungal activity against Penicillium cyclopium var verucosum after 72 hrs by serial dilution assay; format: functional; procedure, shortened: as §2
[18] = tested on: Listeria monocytogenes; test: Potency index, ratio of ampicillin MIC to compound MIC for antibacterial activity against Listeria monocytogenes NCTC 7973; format: functional
[19] = tested on: Pseudomonas aeruginosa; test: Antibacterial activity against drug-resistant Pseudomonas aeruginosa after 24 hrs by INT dye based microdilution assay; format: functional
Procedure, shortened: (§3)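 Broth microdilution in tryptic soy broth. Overnight culture adjusted to 1×10^5 CFU/mL, giving 1.0×10^4 CFU per well. Compounds dissolved in 5% DMSO and tested at 0.001-1.0 mg/ml. Plates incubated 24 h at 37°C. INT (0.2 mg/mL) then added, with 30 min at 37°C. Duplicate, repeated three times.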

[20] = tested on: Listeria monocytogenes; test: Potency index, ratio of streptomycin MIC to compound MIC for antibacterial activity against Listeria monocytogenes NCTC 7973; format: functional
[21] = tested on: Escherichia coli; test: Antibacterial activity against drug-resistant Escherichia coli after 24 hrs by INT dye based microdilution assay; format: functional; procedure, shortened: as §3
[22] = tested on: Staphylococcus aureus; test: Antibacterial activity against methicillin-resistant Staphylococcus aureus after 24 hrs by INT dye based microdilution assay; format: functional; procedure, shortened: as §3

SMILES	MIC [1]	MIC [2]	MIC [3]	MIC [4]	MIC [5]	MIC [6]	MIC [7]	MIC [8]	MIC [9]	MIC [10]	MIC [11]	MIC [12]	MIC [13]	MIC [14]	MIC [15]	MIC [16]	MIC [17]	MIC [19]	MIC [21]	MIC [22]	other results
O=C1N/C(=N\c2nnc(C34CC5CC(CC(C5)C3)C4)s2)S/C1=C/c1ccc(Br)cc1	250 µM (≈ 125 µg/mL)	125 µM (≈ 62.7 µg/mL)	0.08 µM (≈ 0.0401 µg/mL)	60 µM (≈ 30.1 µg/mL)	250 µM (≈ 125 µg/mL)	62.5 µM (≈ 31.3 µg/mL)	14 µM (≈ 7.02 µg/mL)	31.2 µM (≈ 15.6 µg/mL)	62.5 µM (≈ 31.3 µg/mL)	125 µM (≈ 62.7 µg/mL)	15.6 µM (≈ 7.82 µg/mL)	60 µM (≈ 30.1 µg/mL)	14 µM (≈ 7.02 µg/mL)	200 µM (≈ 100 µg/mL)	0.06 µM (≈ 0.0301 µg/mL)	62.5 µM (≈ 31.3 µg/mL)	–	–	–	–	–
O=C1N/C(=N\c2nnc(C34CC5CC(CC(C5)C3)C4)s2)S/C1=C/c1cccc([N+](=O)[O-])c1	17 µM (≈ 7.95 µg/mL)	107 µM (≈ 50 µg/mL)	0.0418 µM (≈ 0.0195 µg/mL)	41.8 µM (≈ 19.5 µg/mL)	41.8 µM (≈ 19.5 µg/mL)	107 µM (≈ 50 µg/mL)	21.4 µM (≈ 10 µg/mL)	53.5 µM (≈ 25 µg/mL)	214 µM (≈ 100 µg/mL)	107 µM (≈ 50 µg/mL)	107 µM (≈ 50 µg/mL)	21.4 µM (≈ 10 µg/mL)	21.4 µM (≈ 10 µg/mL)	–	0.0418 µM (≈ 0.0195 µg/mL)	214 µM (≈ 100 µg/mL)	0.107 µM (≈ 0.05 µg/mL)	53.5 µM (≈ 25 µg/mL)	0.0535 µM (≈ 0.025 µg/mL)	0.107 µM (≈ 0.05 µg/mL)	Ratio [18]: 29; Ratio [20]: 20
c1ccc(-c2ccc(C(c3ccccc3)n3ccnc3)cc2)cc1 (stereo not given) [BIFONAZOLE]	–	480 µM (≈ 149 µg/mL)	–	–	–	480 µM (≈ 149 µg/mL)	–	640 µM (≈ 199 µg/mL)	480 µM (≈ 149 µg/mL)	640 µM (≈ 199 µg/mL)	480 µM (≈ 149 µg/mL)	–	–	322 µM (≈ 99.9 µg/mL)	–	480 µM (≈ 149 µg/mL)	0.322 µM (≈ 0.0999 µg/mL)	–	–	–	–
O=C1N/C(=N\c2nnc(C34CC5CC(CC(C5)C3)C4)s2)S/C1=C/c1c(Cl)cccc1Cl	21.4 µM (≈ 10.5 µg/mL)	61 µM (≈ 30 µg/mL)	0.0407 µM (≈ 0.02 µg/mL)	21.4 µM (≈ 10.5 µg/mL)	40.7 µM (≈ 20 µg/mL)	61 µM (≈ 30 µg/mL)	40.7 µM (≈ 20 µg/mL)	122 µM (≈ 60 µg/mL)	61 µM (≈ 30 µg/mL)	61 µM (≈ 30 µg/mL)	92 µM (≈ 45.2 µg/mL)	40.7 µM (≈ 20 µg/mL)	40.7 µM (≈ 20 µg/mL)	–	0.0407 µM (≈ 0.02 µg/mL)	61 µM (≈ 30 µg/mL)	0.122 µM (≈ 0.06 µg/mL)	61.1 µM (≈ 30 µg/mL)	0.0305 µM (≈ 0.015 µg/mL)	0.0611 µM (≈ 0.03 µg/mL)	–
O=C1N/C(=N\c2nnc(C34CC5CC(CC(C5)C3)C4)s2)S/C1=C/c1ccc(O)cc1	284 µM (≈ 125 µg/mL)	142 µM (≈ 62.3 µg/mL)	0.091 µM (≈ 0.0399 µg/mL)	34 µM (≈ 14.9 µg/mL)	142 µM (≈ 62.3 µg/mL)	71 µM (≈ 31.1 µg/mL)	34 µM (≈ 14.9 µg/mL)	71 µM (≈ 31.1 µg/mL)	142 µM (≈ 62.3 µg/mL)	71 µM (≈ 31.1 µg/mL)	71 µM (≈ 31.1 µg/mL)	34 µM (≈ 14.9 µg/mL)	34 µM (≈ 14.9 µg/mL)	284 µM (≈ 125 µg/mL)	0.068 µM (≈ 0.0298 µg/mL)	142 µM (≈ 62.3 µg/mL)	–	–	–	–	–
COc1ccc(/C=C2/S/C(=N/c3nnc(C45CC6CC(CC(C6)C4)C5)s3)NC2=O)cc1	44.8 µM (≈ 20.3 µg/mL)	99.8 µM (≈ 45.2 µg/mL)	0.0995 µM (≈ 0.045 µg/mL)	99.5 µM (≈ 45 µg/mL)	99.5 µM (≈ 45 µg/mL)	99.8 µM (≈ 45.2 µg/mL)	99.5 µM (≈ 45 µg/mL)	179 µM (≈ 81 µg/mL)	99.8 µM (≈ 45.2 µg/mL)	99.8 µM (≈ 45.2 µg/mL)	99.8 µM (≈ 45.2 µg/mL)	99.5 µM (≈ 45 µg/mL)	44.8 µM (≈ 20.3 µg/mL)	–	0.0448 µM (≈ 0.0203 µg/mL)	179 µM (≈ 81 µg/mL)	0.0998 µM (≈ 0.0452 µg/mL)	111 µM (≈ 50.1 µg/mL)	0.0553 µM (≈ 0.025 µg/mL)	0.111 µM (≈ 0.0501 µg/mL)	–
